Active and inactive are the calls of the source. Where only a bound is given, the exact number is not on record here.

Series [1] relates to Mus musculus. Put plainly: Antialzheimer activity in 5XFAD mouse assessed as iron reactivity by measuring hemosiderin intensity of prussian blue staining in […] cortex at 1200 ppm administered as rodent chow starting from 1.5 months and measured after 4 months by confocal microscopic analysis (reference value: 0.1 to 8.816 a.u.). The class given is functional. Conditions: route po, time 2.5 months, 1825 h. Put shortly: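 Wild-type or 5xFAD mice fed PLX5622 (1200 ppm) in AIN-76A chow from 1.5 months of age, examined in 4- and 7-month-old cohorts. Brain sections stained with a Prussian blue kit per kit instructions to detect iron deposits (microbleeds).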

Series [2] deals with Homeodomain-interacting protein kinase 1 (Homo sapiens, UniProt Q86Z02). Nature of the series: Inhibition of HIPK1 (unknown origin).
Sequence of Homeodomain-interacting protein kinase 1 (Q86Z02 whole entry): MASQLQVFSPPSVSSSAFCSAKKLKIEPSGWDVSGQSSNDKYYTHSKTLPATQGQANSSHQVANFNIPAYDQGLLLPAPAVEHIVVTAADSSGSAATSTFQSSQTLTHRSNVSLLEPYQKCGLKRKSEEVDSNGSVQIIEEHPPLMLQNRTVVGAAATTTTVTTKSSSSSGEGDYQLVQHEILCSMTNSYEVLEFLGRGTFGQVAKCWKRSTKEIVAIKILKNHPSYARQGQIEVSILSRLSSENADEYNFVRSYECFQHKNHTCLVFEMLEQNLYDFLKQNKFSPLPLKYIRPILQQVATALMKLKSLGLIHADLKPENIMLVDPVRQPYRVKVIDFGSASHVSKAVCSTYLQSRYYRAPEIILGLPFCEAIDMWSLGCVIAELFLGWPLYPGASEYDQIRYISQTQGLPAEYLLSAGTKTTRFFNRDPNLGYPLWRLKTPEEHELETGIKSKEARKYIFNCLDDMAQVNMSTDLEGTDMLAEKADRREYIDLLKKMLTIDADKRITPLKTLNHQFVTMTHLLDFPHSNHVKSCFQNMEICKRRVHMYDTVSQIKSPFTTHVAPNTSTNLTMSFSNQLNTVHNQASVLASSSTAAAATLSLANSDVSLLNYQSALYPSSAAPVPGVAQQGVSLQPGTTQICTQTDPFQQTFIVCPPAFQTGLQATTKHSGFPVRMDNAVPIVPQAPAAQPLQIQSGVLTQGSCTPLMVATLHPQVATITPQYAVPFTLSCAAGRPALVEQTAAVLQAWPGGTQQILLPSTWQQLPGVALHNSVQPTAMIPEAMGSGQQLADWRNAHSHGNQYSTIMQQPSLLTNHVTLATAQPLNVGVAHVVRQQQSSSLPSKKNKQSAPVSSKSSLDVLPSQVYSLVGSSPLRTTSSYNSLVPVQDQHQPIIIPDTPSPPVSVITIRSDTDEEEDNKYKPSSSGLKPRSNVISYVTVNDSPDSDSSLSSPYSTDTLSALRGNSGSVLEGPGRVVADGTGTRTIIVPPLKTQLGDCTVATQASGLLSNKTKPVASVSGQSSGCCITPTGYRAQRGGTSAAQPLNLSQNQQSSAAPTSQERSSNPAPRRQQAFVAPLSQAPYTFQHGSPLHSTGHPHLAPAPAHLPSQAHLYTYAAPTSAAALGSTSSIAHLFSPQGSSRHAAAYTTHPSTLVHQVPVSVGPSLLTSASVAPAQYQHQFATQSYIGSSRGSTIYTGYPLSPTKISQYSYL
Series [3] has as its target Homeodomain-interacting protein kinase 2 (Homo sapiens, UniProt Q9H2X6). Put plainly: Inhibition of HIPK2 (unknown origin).
A short description of series [4]: Half-life in monkey at 1.35 mg/kg, iv administered as single dose. The series is classed as ADME, organism-based, Macaca mulatta. Conditions: rhesus monkey, in vivo.
A short description of series [5]: Effect on Itgax gene expression in 5XFAD mouse thalamus at 1200 ppm administered as rodent chow starting from 1.5 months and measured after 7 months by RNA-Seq analysis (reference value: 1.842 to 2.823 RPKM). The class given is functional. Conditions: route po, time 5.5 months, 4015 h.
Series [6] in a line: Prevention of Kcnq3 gene downregulation in 5XFAD mouse hippocampus assessed as percent change in Reads Per kilo base per Million mapped reads at 1200 ppm administered as rodent chow starting from 1.5 months and measured after 7 months by RNA-Seq analysis (reference value: 55.386 to 68.581 %). The class given is functional. Conditions: route po, time 5.5 months, 4015 h.
The target of series [7] is Serine/threonine-protein kinase pim-2 (Homo sapiens, UniProt Q9P1W9). Put plainly: Inhibition of PIM2 (unknown origin).
Sequence of Serine/threonine-protein kinase pim-2 (Q9P1W9 whole entry): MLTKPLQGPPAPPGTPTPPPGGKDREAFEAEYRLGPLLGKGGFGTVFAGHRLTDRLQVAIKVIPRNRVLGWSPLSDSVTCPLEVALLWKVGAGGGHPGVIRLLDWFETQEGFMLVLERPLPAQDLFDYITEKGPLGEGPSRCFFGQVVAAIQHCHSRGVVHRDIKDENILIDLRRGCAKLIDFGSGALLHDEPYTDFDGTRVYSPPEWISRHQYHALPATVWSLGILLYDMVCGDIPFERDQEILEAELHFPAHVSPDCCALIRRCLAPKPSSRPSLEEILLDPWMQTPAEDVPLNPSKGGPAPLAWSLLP
For series [8], the system named is Mus musculus. Nature of the series: Antialzheimer activity in 5XFAD mouse assessed as proportion of time spent freezing at 1200 ppm administered as rodent chow for 10 to 24 weeks by […] (reference value: 0.00 to 0.43). Conditions: route po, time 10-24 weeks. The class given is functional.
Series [9] in a line: Effect on Itgax gene expression in wild type mouse cortex at 1200 ppm administered as rodent chow starting from 1.5 months and measured after 7 months by RNA-Seq analysis (reference value: 0.069 to 0.218 RPKM). The class given is functional. Conditions: route po, time 5.5 months, 4015 h.
Series [10] concerns the target NT-3 growth factor receptor (Homo sapiens, UniProt Q16288). Nature of the series: Inhibition of NTRK3 (unknown origin).
Series [11] deals with Mus musculus. Put plainly: Prevention of Nell2 gene downregulation in 5XFAD mouse hippocampus at 1200 ppm administered as rodent chow starting from 1.5 months and measured after 7 months by Nanostring analysis. Conditions: route po, time 5.5 months. The class given is functional, tissue-based.
Series [12] can be described thus: Effect on Hexb gene expression in wild type mouse cortex at 1200 ppm administered as rodent chow starting from 1.5 months and measured after 7 months by RNA-Seq analysis (reference value: 38.813 to 48.079). The series is classed as functional. Conditions: route po, time 5.5 months, 4015 h.
The target in series [13] is Tyrosine-protein kinase receptor TYRO3 (Homo sapiens, UniProt Q06418). Nature of the series: Inhibition of TYRO3 (unknown origin).
For series [14], the system named is Mus musculus. Nature of the series: Antialzheimer activity in 5XFAD mouse assessed as time spent in open arm at 1200 ppm administered as rodent chow for 10 to 24 weeks by Elevated plus maze test (reference value: 34.1 to 208.9 sec). The series is classed as functional. Conditions: route po, time 10-24 weeks.
The nature of series [15]: Effect on Hexb gene expression in 5XFAD mouse thalamus at 1200 ppm administered as rodent chow starting from 1.5 months and measured after 7 months by RNA-Seq analysis (reference value: 75.322 to 93.439 RPKM). The class given is functional. Conditions: route po, time 5.5 months, 4015 h.
Series [16] concerns the target Tyrosine-protein kinase CSK (Homo sapiens, UniProt P41240). Put plainly: Inhibition of CSK (unknown origin).
For series [17], the target named is Phosphorylase b kinase gamma catalytic chain, liver/testis isoform (Homo sapiens, UniProt P15735). Nature of the series: Inhibition of PHKG2 (unknown origin).
Sequence of Phosphorylase b kinase gamma catalytic chain, liver/testis isoform (P15735 whole entry, canonical isoform): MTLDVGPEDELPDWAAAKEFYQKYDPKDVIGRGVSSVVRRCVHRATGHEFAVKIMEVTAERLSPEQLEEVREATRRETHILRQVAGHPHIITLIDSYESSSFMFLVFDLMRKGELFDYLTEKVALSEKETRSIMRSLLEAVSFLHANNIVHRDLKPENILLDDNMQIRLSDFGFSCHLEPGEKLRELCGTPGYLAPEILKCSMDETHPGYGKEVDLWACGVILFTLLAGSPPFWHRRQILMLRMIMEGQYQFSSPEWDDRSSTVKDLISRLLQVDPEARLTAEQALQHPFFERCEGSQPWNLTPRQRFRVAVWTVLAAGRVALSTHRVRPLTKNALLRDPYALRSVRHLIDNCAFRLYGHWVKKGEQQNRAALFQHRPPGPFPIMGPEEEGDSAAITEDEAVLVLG
Series [18] concerns the target Serine/threonine-protein kinase TBK1 (Homo sapiens, UniProt Q9UHD2). Put plainly: Inhibition of TBK1 (unknown origin).
Series [19] relates to Mus musculus. Nature of the series: Antialzheimer activity in 5XFAD mouse assessed as number of This-S positive cells per FOV in […] cortex at 1200 ppm administered as rodent chow starting from 1.5 months to 4 months followed by compound removal and measured after 1 months by immunolabelling based confocal microscopic analysis (reference value: 63 to 124). The class given is functional. Conditions: route po, time 2.5 months, 1825 h. Put shortly: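 For the repopulation paradigm, 5xFAD mice ate 1200 ppm PLX5622 chow from 1.5 to 4 months of age. Inhibitor chow was then withdrawn, and brains were examined one month later. Sections were stained with Thio-S and immunolabeled for IBA1, then analysed by confocal microscopy in cortical regions.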

Series [20] has as its target Megakaryocyte-associated tyrosine-protein kinase (Homo sapiens, UniProt P42679). Put plainly: Inhibition of MATK (unknown origin).
For series [21], the target named is T1, Macrophage colony-stimulating factor 1 receptor (Mus musculus) (UniProt P09581).
T1 sequence (whole entry): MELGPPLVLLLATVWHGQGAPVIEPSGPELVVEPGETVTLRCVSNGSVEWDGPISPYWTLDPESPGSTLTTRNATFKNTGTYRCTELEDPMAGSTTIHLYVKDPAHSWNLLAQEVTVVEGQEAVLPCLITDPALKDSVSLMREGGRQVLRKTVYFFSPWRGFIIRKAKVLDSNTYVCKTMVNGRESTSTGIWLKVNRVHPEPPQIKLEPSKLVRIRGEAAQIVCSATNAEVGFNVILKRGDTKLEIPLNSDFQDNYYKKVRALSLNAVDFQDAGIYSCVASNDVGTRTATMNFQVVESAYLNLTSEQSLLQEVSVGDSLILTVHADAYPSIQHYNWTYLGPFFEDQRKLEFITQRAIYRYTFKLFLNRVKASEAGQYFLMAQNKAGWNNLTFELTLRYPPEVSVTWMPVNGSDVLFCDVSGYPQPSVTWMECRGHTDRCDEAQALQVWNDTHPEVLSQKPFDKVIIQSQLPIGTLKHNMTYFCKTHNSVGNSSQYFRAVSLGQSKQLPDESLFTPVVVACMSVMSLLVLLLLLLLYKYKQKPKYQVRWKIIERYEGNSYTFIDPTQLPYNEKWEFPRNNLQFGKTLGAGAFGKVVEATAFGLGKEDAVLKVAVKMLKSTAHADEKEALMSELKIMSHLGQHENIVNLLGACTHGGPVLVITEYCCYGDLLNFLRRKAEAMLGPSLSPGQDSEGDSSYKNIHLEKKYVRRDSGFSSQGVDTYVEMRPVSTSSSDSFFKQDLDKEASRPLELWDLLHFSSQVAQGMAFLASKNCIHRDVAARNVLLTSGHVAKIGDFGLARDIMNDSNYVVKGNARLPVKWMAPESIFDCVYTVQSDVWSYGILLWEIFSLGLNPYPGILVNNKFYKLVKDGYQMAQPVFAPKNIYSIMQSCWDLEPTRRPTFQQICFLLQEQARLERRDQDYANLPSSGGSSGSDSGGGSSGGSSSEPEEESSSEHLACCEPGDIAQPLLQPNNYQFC
Nature of the series: In vivo inhibition of CSF1R in wildtype mouse assessed as number of S100bteta positive cells per FOV in somatosensory cortex at 1200 ppm administered as rodent chow for 10 to 24 weeks by immunolabelling based confocal microscopic analysis (reference value: 14 to 342). The series is classed as functional. Conditions: route po, time 10-24 weeks.

Series [22] has as its target PI3-kinase p110-alpha/p85-alpha (Homo sapiens, UniProt P42336). Nature of the series: Inhibition of PIK3CA/PIK3R1 (unknown origin). The series is classed as protein-complex assay.

Sequence of PI3-kinase p110-alpha/p85-alpha (P27986 whole entry): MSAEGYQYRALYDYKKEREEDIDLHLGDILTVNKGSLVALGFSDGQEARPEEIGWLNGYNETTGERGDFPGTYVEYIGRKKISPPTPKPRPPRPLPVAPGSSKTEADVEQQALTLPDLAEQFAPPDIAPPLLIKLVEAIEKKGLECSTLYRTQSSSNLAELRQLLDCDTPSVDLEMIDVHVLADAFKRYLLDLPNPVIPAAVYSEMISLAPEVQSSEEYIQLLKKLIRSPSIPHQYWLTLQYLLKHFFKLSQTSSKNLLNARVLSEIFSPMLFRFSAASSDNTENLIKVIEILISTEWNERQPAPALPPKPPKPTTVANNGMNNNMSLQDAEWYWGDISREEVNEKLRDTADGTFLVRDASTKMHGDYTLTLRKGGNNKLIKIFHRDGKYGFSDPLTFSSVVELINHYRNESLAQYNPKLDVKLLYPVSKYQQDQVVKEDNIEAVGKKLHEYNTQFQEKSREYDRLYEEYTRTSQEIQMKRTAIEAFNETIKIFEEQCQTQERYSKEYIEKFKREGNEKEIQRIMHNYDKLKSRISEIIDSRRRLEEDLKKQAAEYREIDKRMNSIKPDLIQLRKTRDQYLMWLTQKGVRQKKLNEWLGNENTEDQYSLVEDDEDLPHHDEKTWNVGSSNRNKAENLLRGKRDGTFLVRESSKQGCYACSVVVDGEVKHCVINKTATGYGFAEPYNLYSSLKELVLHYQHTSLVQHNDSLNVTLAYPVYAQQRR
Sequence of PI3-kinase p110-alpha/p85-alpha (P42336 whole entry): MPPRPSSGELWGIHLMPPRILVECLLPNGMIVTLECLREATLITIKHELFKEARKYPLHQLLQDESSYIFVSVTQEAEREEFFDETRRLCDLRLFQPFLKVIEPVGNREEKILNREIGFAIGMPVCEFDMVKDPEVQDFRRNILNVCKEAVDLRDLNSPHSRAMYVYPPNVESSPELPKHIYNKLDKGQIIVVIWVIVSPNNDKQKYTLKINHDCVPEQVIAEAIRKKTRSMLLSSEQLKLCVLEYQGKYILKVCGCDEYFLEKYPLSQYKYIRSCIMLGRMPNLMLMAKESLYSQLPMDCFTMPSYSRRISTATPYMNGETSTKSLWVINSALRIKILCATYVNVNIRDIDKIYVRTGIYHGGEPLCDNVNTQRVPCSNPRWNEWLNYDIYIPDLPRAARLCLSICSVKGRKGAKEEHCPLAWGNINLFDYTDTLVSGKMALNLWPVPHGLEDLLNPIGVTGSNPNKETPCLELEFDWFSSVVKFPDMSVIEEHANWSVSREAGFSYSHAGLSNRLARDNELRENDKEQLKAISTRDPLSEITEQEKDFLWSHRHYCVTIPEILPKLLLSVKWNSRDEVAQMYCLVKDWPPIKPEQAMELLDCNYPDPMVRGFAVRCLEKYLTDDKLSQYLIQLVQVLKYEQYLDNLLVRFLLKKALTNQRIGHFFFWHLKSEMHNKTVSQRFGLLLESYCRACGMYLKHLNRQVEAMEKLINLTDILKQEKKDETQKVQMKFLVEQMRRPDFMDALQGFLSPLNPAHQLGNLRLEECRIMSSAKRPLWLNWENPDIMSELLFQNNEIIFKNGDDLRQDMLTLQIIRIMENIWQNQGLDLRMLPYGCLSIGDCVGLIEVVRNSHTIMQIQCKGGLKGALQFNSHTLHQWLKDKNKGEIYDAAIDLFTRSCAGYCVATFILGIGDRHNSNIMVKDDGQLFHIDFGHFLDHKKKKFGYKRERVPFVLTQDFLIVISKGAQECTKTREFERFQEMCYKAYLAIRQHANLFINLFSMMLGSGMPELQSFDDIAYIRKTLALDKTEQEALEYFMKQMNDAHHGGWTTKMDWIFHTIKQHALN
Sequence of Serine/threonine-protein kinase TBK1 (Q9UHD2 whole entry): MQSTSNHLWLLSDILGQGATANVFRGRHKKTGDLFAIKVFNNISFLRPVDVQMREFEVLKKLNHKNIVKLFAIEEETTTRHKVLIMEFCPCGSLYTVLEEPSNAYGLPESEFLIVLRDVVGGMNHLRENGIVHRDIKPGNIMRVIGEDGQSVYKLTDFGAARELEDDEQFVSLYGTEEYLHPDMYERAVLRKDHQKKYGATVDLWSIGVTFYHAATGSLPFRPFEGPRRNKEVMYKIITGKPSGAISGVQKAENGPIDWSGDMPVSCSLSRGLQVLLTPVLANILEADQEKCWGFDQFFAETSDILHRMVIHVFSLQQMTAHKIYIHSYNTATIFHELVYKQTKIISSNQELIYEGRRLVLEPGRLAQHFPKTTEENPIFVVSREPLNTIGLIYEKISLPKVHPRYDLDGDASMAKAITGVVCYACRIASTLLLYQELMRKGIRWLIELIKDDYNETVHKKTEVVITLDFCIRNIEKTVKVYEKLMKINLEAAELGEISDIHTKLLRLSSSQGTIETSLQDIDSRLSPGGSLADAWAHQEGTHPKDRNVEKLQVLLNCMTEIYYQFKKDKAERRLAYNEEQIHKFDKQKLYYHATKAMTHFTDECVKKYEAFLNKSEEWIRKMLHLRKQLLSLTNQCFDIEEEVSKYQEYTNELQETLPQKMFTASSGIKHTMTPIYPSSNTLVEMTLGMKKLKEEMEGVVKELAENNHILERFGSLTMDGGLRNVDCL
Sequence of Megakaryocyte-associated tyrosine-protein kinase (P42679 whole entry): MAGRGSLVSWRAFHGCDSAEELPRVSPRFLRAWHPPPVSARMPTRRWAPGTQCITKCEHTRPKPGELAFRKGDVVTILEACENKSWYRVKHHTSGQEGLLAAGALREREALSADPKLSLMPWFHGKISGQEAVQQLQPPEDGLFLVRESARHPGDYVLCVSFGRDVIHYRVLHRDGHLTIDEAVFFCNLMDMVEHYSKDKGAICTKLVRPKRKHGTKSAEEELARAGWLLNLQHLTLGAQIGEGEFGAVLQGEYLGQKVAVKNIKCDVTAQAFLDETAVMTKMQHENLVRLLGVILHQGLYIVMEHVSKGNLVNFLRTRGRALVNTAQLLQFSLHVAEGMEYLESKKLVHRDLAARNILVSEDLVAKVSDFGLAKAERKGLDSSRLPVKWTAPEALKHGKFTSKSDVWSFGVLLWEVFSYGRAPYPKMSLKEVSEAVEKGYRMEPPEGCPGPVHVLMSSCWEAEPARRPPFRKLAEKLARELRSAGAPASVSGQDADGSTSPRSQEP

Usually IC50 stands for the midpoint of a concentration-inhibition curve. Broadly, the half-life is the time needed for the level to fall by half in the phase considered. Regarding `COc1ncc(F)cc1CNc1ccc(Cc2c[nH]c3ncc(C)cc23)c(F)n1` [PLX-5622], the Flu intensity in series [1] stood at 6.682 a.u. The 50% inhibitory concentration (IC50) in [2], in series [3], in [7], in [10], in series [13] and in series [16] was above 1000 nM throughout. The IC50 in series [17], in [18], in [20] and in series [22] was above 1000 nM in each case. The same compound showed a half-life in series [4] of 132 min. In addition, the Activity in series [5] is reported as 0.043 RPKM; in [6], 68.859%; in series [8], 0.07; in [9] it was 0 RPKM; in series [12] it was 8.715 RPKM; in [15] it was 10.635 RPKM. The Activity in series [19] was 60; in series [21], 270. For the same compound, the result in series [11] was Active. For the same compound, the Time in series [14] was 157.6 s.

The values are drawn from ChEMBL document CHEMBL5649170, “Sustained microglial depletion with CSF1R inhibitor impairs parenchymal plaque development in an Alzheimer's disease model” (Nat Commun, 2019).
